Test results: ChEMBL document CHEMBL4689842, “EUbOPEN Chemogenomics Library wave 1” (2021)

Tested on: HEK-293T
Assay: Multiplex assay against HEK293T;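 as to Population Tubulin-Different-Phenotype (%): share of the cells with healthy nuclei that show this phenotype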
Assay type: toxicity, cell-based
Conditions: human
Method in brief: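 Hoechst33342, BioTracker Green Microtubule Cytoskeleton Dye, MitoTracker Red and Annexin V Alexa Fluor 680 were added to live cells at seeding, and imaging on a CQ1 microscope at 37°C and 5% CO2 followed compound addition. Gating by CellPathfinder machine learning separated cells into Hoechst high-intensity objects or normal cells, then normal cells into healthy, pyknosed or fragmented nuclei, then pyknosed cells into mitotic or apoptotic. Per cents of healthy-nucleus cells are reported for the tubulin, mitochondrial-mass and membrane-permeability phenotypes.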

[1] = 12 h, 0 µM, compound concentration 0 uM, replicate 1
[2] = 12 h, 0 µM, compound concentration 0 uM, replicate 2
[3] = 12 h, 1 µM, compound concentration 1 uM, replicate 1
[4] = 12 h, 1 µM, compound concentration 1 uM, replicate 2
[5] = 24 h, 0 µM, compound concentration 0 uM, replicate 1
[6] = 24 h, 0 µM, compound concentration 0 uM, replicate 2
[7] = 24 h, 1 µM, compound concentration 1 uM, replicate 1
[8] = 24 h, 1 µM, compound concentration 1 uM, replicate 2

Structure (SMILES): CCNc1cc(N[C@H]2CC[C@H](O)CC2)nc(Nc2ccc3c(ccn3Cc3ccccc3)c2)n1
- Population Apoptotic (%) [1]: 42%
- Population Fragmented Nuclei (%) [1]: 21%
- Population Healthy Nuclei (%) [1]: 10%
- Population Hoechst High Intensity Objects (%) [1]: 21%
- Population Membrane Permeable-Phenotype (%) [1]: 16%
- Population Mitochondria Different-Phenotype (%) [1]: 41%
- Population Mitotic Cells (%) [1]: 57%
- Population Normal (%) [1]: 78%
- Population Pyknosed Nuclei (%) [1]: 67%
- Population Tubulin-Different-Phenotype (%) [1]: 50%
- Total Cell Count [1]: 667
- Population Apoptotic (%) [2]: 29%
- Population Fragmented Nuclei (%) [2]: 3%
- Population Healthy Nuclei (%) [2]: 38%
- Population Hoechst High Intensity Objects (%) [2]: 6%
- Population Membrane Permeable-Phenotype (%) [2]: 1%
- Population Mitochondria Different-Phenotype (%) [2]: 83%
- Population Mitotic Cells (%) [2]: 70%
- Population Normal (%) [2]: 93%
- Population Pyknosed Nuclei (%) [2]: 58%
- Population Tubulin-Different-Phenotype (%) [2]: 97%
- Total Cell Count [2]: 1155
- Population Apoptotic (%) [3]: 23%
- Population Fragmented Nuclei (%) [3]: 12%
- Population Healthy Nuclei (%) [3]: 54%
- Population Hoechst High Intensity Objects (%) [3]: 10%
- Population Mitochondria Different-Phenotype (%) [3]: 27%
- Population Mitotic Cells (%) [3]: 76%
- Population Normal (%) [3]: 89%
- Population Pyknosed Nuclei (%) [3]: 32%
- Population Tubulin-Different-Phenotype (%) [3]: 46%
- Total Cell Count [3]: 618
- Population Apoptotic (%) [4]: 7%
- Population Fragmented Nuclei (%) [4]: 3%
- Population Healthy Nuclei (%) [4]: 85%
- Population Hoechst High Intensity Objects (%) [4]: 2%
- Population Membrane Permeable-Phenotype (%) [4]: 10%
- Population Mitochondria Different-Phenotype (%) [4]: 33%
- Population Mitotic Cells (%) [4]: 92%
- Population Normal (%) [4]: 97%
- Population Pyknosed Nuclei (%) [4]: 11%
- Population Tubulin-Different-Phenotype (%) [4]: 80%
- Total Cell Count [4]: 1484
- Population Apoptotic (%) [5]: 59%
- Population Fragmented Nuclei (%) [5]: 26%
- Population Healthy Nuclei (%) [5]: 10%
- Population Hoechst High Intensity Objects (%) [5]: 19%
- Population Membrane Permeable-Phenotype (%) [5]: 5%
- Population Mitochondria Different-Phenotype (%) [5]: 51%
- Population Mitotic Cells (%) [5]: 40%
- Population Normal (%) [5]: 80%
- Population Pyknosed Nuclei (%) [5]: 63%
- Population Tubulin-Different-Phenotype (%) [5]: 53%
- Total Cell Count [5]: 694
- Population Apoptotic (%) [6]: 37%
- Population Fragmented Nuclei (%) [6]: 2%
- Population Healthy Nuclei (%) [6]: 30%
- Population Hoechst High Intensity Objects (%) [6]: 8%
- Population Membrane Permeable-Phenotype (%) [6]: 2%
- Population Mitochondria Different-Phenotype (%) [6]: 91%
- Population Mitotic Cells (%) [6]: 62%
- Population Normal (%) [6]: 91%
- Population Pyknosed Nuclei (%) [6]: 66%
- Population Tubulin-Different-Phenotype (%) [6]: 96%
- Total Cell Count [6]: 1176
- Population Apoptotic (%) [7]: 20%
- Population Fragmented Nuclei (%) [7]: 9%
- Population Healthy Nuclei (%) [7]: 76%
- Population Hoechst High Intensity Objects (%) [7]: 7%
- Population Membrane Permeable-Phenotype (%) [7]: 8%
- Population Mitochondria Different-Phenotype (%) [7]: 18%
- Population Mitotic Cells (%) [7]: 79%
- Population Normal (%) [7]: 92%
- Population Pyknosed Nuclei (%) [7]: 13%
- Population Tubulin-Different-Phenotype (%) [7]: 54%
- Total Cell Count [7]: 703
- Population Apoptotic (%) [8]: 9%
- Population Fragmented Nuclei (%) [8]: 11%
- Population Healthy Nuclei (%) [8]: 83%
- Population Hoechst High Intensity Objects (%) [8]: 2%
- Population Membrane Permeable-Phenotype (%) [8]: 12%
- Population Mitochondria Different-Phenotype (%) [8]: 14%
- Population Mitotic Cells (%) [8]: 90%
- Population Normal (%) [8]: 97%
- Population Pyknosed Nuclei (%) [8]: 4%
- Population Tubulin-Different-Phenotype (%) [8]: 75%
- Total Cell Count [8]: 2335
